# Screening data from PubChem.
# 697 NFkB inh – inhibitors of PMA/ionomycin-induced NF-kB reporter, 697 cells, primary screen, B-cell NF-kB inhibitor project, cell-based, luminescence, uHTS; 697 B-cell NF-kB luciferase reporter, 16 h; inhibition, % at 4 µM; actives 0.33% (n = 330,000); AID 435022, 2010; in the data active = inhibition above about 35%
# NR2E3 ag-1 – inhibitors of NR2E3-RetCOR corepressor binding, primary screen, NR2E3 agonist project, biochemical, TR-FRET, GST-NR2E3, biotin-RetCOR; 1536-well; inhibition of corepressor binding, % at 4.78 µM; Photoreceptor-specific nuclear receptor (Homo sapiens), Q9Y5X4; AID 2300, 2010; actives 0.12% (n = 320,000);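 active = percent inhibition above the cutoff of mean plus 3 SD of all tested compounds, set per screening campaign, cut at about 20% in these data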;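 also: 0% = DMSO wells and 100% = biotin wells as full block of FRET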
# Target sequence (Q9Y5X4 whole entry, looked up): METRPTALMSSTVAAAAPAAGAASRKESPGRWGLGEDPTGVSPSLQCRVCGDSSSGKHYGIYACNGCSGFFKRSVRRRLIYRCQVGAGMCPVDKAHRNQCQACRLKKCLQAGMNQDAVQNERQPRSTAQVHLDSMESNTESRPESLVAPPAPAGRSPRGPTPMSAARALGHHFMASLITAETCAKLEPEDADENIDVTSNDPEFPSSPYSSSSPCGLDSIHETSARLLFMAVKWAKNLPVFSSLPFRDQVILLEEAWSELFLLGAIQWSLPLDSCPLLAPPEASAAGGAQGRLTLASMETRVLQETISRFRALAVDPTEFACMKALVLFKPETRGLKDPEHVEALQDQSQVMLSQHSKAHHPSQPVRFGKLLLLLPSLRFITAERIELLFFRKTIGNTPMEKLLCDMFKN
#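 Material: NR2E3–RetCOR corepressor complex / Amount: 1.35 nM GST-NR2E3 / Medium: Tris pH 7.5 / Compound: single nominal compound dose of 4.8 µM / Incubation: 5 h at 4 °C / Technique: TR-FRET, Eu(K)-anti-GST donor, streptavidin-D2 acceptor, ex 340, em 617/671 nm / Read-out basis: percent loss of FRET ratio relative to control wells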
# Jurkat NFkB inh – inhibitors of induced NF-kB luciferase reporter, primary screen, TCR NF-kB activation inhibitor project, cell-based, luminescence, uHTS. actives 0.53% (n = 330,000). inhibition, % at 4 µM. Jurkat, PMA/ionomycin-induced NF-kB luciferase reporter; in the data active = inhibition above about 50%
# GalR3 antag – GalR3 antagonists in HEK293 cells, primary screen, cell-based, fluorescence readout | Galanin receptor type 3 (Homo sapiens), O60755 | HEK293 GalR3-CNG cAMP membrane potential fluorescence; galR3 body fused to GalR1 C-terminus | inhibition, % at 3 µM | actives 0.44% (n = 360,000);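 active = inhibition above the screen-wide average plus 3 SD, cut at about 13% in these data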;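 also: forskolin and galanin both at EC90 stimulate the cells; cAMP rise reported by CNG channel membrane potential dye signal; 0% = forskolin plus galanin with DMSO and 100% = forskolin alone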
# Gli-Sufu block – Gli-Sufu pathway antagonists, primary screen, luciferase luminescence, Sufu-KO-LIGHT cells, uHTS; Sufu-KO-LIGHT fibroblasts, Gli luciferase reporter luminescence; inhibition, % at 5 µM; actives 0.74% (n = 340,000); AID 588413, 2011;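 active = inhibition above about 55%, limit read from the data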;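 also: 0% = DMSO-treated cells and 100% = wells with medium but no cells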
# NR2E3 ag-2 – NR2E3 agonists in two-hybrid cells, primary screen, cell-based, luminescence, CHO-S, Gal4-NCOR/VP16-NR2E3 | luciferase | Photoreceptor-specific nuclear receptor (Homo sapiens), Q9Y5X4 | inhibition of corepressor binding, % at 3.98 µM | actives 0.35% (n = 360,000);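 active = inhibition above the mean of all tested compounds plus 3 SD, cut at about 70% in these data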;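 also: 0% = DMSO with NR2E3 transfected cells and 100% = cells lacking NR2E3 construct; higher means lower luciferase signal from less NR2E3 corepressor binding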
# Jurkat NFkB conf – PMA/ionomycin-induced NF-kB reporter inhibitors, Jurkat retest, confirmation, T-cell NF-kB inhibitor project, cell-based, luminescence, single concentration; shares compounds with Jurkat NFkB inh; Jurkat NF-kB luciferase, 16 h; inhibition, % at 4 µM; actives 27% (n = 2,700); AID 435020, 2010;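 active = inhibition reaching about 45% at 4 µM in either replicate, limit read from the data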;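 also: plate controls were PMA/ionomycin stimulated DMSO wells for no effect and unstimulated DMSO wells for full effect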
# Active calls of the source: *; / = no result given. An excerpt weighted towards active compounds, which were near 1.8% of everything screened.
SMILES,697 NFkB inh,NR2E3 ag-1,Jurkat NFkB inh,GalR3 antag,Gli-Sufu block,NR2E3 ag-2,Jurkat NFkB conf
Cc1ccccc1OCCn1cc(C(=S)N2CCCC2)c2ccccc21,4,-2,7,-4,0,-12,/
N#CCC(CNc1ncc(C(F)(F)F)cc1Cl)OC(=O)c1cccc(C(F)(F)F)c1 (configuration not stated),5,-1,60*,-4,21,16,9
COc1ccc(Cn2c(SCc3ccc(C)cc3)nc3cc(OC)c(OC)cc3c2=N)cc1Cl,15,0,64*,-6,30,15,63*
COc1cccc(NC(=O)COC(=O)CC(NC(N)=O)c2ccc(Cl)cc2)c1 (configuration not stated),10,0,6,-4,0,-26,/
COc1ccc(CC(=O)Nc2cccc(-c3nnc(-c4cccc(C)c4)o3)c2)cc1OC,-83,3,51*,3,-16,15,61*
CC(=O)Nc1ccc(S(=O)(=O)N2CCSc3ccccc32)cc1,-79,/,56*,-4,-19,-4,49*
O=C(C(=O)N1CCC(CNS(=O)(=O)c2cc(C(F)(F)F)cc(C(F)(F)F)c2)CC1)c1cc2ccccc2o1,/,/,/,-6,/,/,/
CCC(=O)Nc1ccc2c(c1)OC[C@@H](C)NC[C@@H](C)[C@@H](OC)CN(C)C2=O,/,/,/,-5,/,/,/
Cc1c(C)c(C)c(C(=O)C2CCN(c3ccc([N+](=O)[O-])cn3)CC2)c(C)c1C,-6,2,73*,-4,12,-4,12
COc1cc(/C=C2/SC(=S)N(CC(=O)O)C2=O)ccc1OCC(=O)Nc1ccc(C)c(C)c1,-6,6,-5,-1,/,-3,/
Cc1ccc(OCCCNCCO)c(Br)c1,-8,-3,81*,-3,-1,-27,35
Cc1cc(N2CCN(Cc3cn(C)nc3-c3cccc(Cl)c3)CC2)cc(C)n1,-23,3,62*,-7,10,4,5
CC(C)CCn1c(NCCc2ccccc2)nc2c1c(=O)n(C)c(=O)n2C,-16,4,7,-7,20,18,/
C[C@H]1[C@H](c2ccccc2)Oc2cccc(N3CCCC3)c2S(=O)(=O)N1Cc1cccc(F)c1,/,/,/,-5,/,/,/
CCOC(=O)c1[nH]c2c(c1C)C(=O)CC(c1ccc(OCC)c(OC)c1)C2 (configuration not stated),16,-1,3,1,8,-45,/
COC(=O)c1cccc(Nc2cc(C)n(-c3cccc(C(=O)OC)c3)c(=O)c2)c1,/,/,/,-7,/,/,/
COc1ccc(/C=N/N2CCN(c3ccccc3OC)CC2)cc1OC,4,4,-5,-6,-10,15,/
C[C@@H]1CN(c2ccc(N3CCNC[C@H]3C)cc2C#N)C[C@H](C)O1,/,/,/,-7,/,/,/
O=C(CCN1C(=O)/C(=C/c2ccc(Cl)cc2)SC1=S)Nc1ccc(C(=O)O)cc1,24,0,-4,-10,-4,-24,/
CCCCn1cnc2c(c(-c3ccccc3)c(-c3ccccc3)n2Cc2ccco2)c1=N,-7,2,81*,-5,3,34,4
CC(=O)c1ccc(S(=O)(=O)NCC2CCN(C(=O)C(=O)c3cc4ccccc4o3)CC2)cc1,/,/,/,1,/,/,/
CC(C)c1[nH]nc2c1C(c1ccc(Br)cc1)NC2=O (configuration not stated),/,/,/,-8,/,/,/
C[C@@H]1CN([C@@H](C)CO)S(=O)(=O)c2ccc(Br)cc2O[C@@H]1CN(C)S(=O)(=O)c1ccc(F)cc1,/,/,/,-4,/,/,/
Cc1c(C(=O)Nc2nccs2)oc2ccccc12,/,/,/,-1,/,-135,/
CCCOc1ccccc1C1CC(=O)NC2=C1C(=O)CCC2 (configuration not stated),-54,4,59*,-1,10,-89,25
SMILES,697 NFkB inh,NR2E3 ag-1,Jurkat NFkB inh,GalR3 antag,Gli-Sufu block,NR2E3 ag-2,Jurkat NFkB conf
N#Cc1ccc(CSc2ccc(S(=O)(=O)N3CCCCCC3)cn2)cc1,-2,/,11,-4,3,3,/
Cc1ccc(NC(=S)N2CCN(Cc3ccc4c(c3)OCO4)CC2)c(C)c1,15,-3,14,-2,3,0,/
COc1cc(C(=O)N/N=C/c2ccc(OC(=O)c3ccccc3Cl)c(OC)c2)ccc1O,-19,/,-11,/,2,-29,/
S=C(SCc1c(Cl)cccc1Cl)N1CCSCC1,/,/,/,-1,/,/,/
COc1ccc(-c2coc3cc4oc(=O)cc(-c5ccccc5)c4cc23)cc1F,-10,-2,67*,0,14,-6,29
COc1ccc([C@H]2CC(=O)C=C(c3ccc(OC)cc3OC)C2)cc1,-49,5,58*,-5,7,-5,48*
O=C(O)Cc1ccc2c(c1)Cc1cccnc1O2,/,/,/,-5,/,-40,/
COc1cc2c(c(OC)c1OC)-c1ccc(NC(=O)c3ccccc3)c(=O)cc1[C@@H](NC(C)=O)CC2,9,/,50,-7,-20,-4,5
COc1ccc(OC)c(C2C(C(C)=O)=C(C)Nc3ncnn32)c1 (configuration not stated),7,1,6,-3,32,3,/
COc1cc(/C=C2\SC(=Nc3ccc(O)cc3)NC2=O)cc(OC)c1OC,2,0,59*,4,-2,/,1
c1ccc(-c2nnc(SCc3nc4ccccc4[nH]3)n2Cc2ccco2)cc1,3,2,12,-5,5,0,/
CC1=NN(C(N)=S)C(=O)C1N=Nc1ccc(F)cc1 (configuration not stated),-116,/,-26,-3,-34,-11,/
CCOCCCn1c(SCC(=O)Nc2ccccc2)nc2ccccc2c1=O,-1,-1,1,-8,26,-16,/
COc1ccc(-c2cc(C(=O)Nc3sc4c(c3C#N)CCCC4)c3ccccc3n2)cc1,/,-3,/,-1,-1,-25,/
